ChEMBL document CHEMBL1148170, “Antiplatelet effects and vasorelaxing action of some constituents of Formosan plants” (1993)

Experiments:
[1] = system: Platelet; experiment: Inhibition of arachidonic acid-induced platelet aggregation in rabbit platelet-rich plasma at 100 ug/mL after 3 mins by turbidimetric method; type: functional, Oryctolagus cuniculus; parameters: scale not given: the % may be the effect or the level left
Procedure, shortened: (§1)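 Preincubated with test agent or 0.5% DMSO (final, control) at 37° for 3 min, then ADP (20 μM), arachidonic acid (100 μM), collagen (10 μg/ml) or PAF (2 ng/ml) added. Stirred at 1200 rpm, turbidimetric aggregometry. Percent aggregation as mean ± SEM.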

[2] = system: Platelet; experiment: Inhibition of collagen-induced platelet aggregation in rabbit platelet-rich plasma at 100 ug/mL after 3 mins by turbidimetric method; type: functional, Oryctolagus cuniculus; parameters: scale not given: the % may be the effect or the level left; procedure, shortened: as §1
[3] = system: Platelet; experiment: Inhibition of platelet activity factor-induced platelet aggregation in rabbit platelet-rich plasma at 100 ug/mL after 3 mins by turbidimetric method; type: functional, Oryctolagus cuniculus; parameters: scale not given: the % may be the effect or the level left; procedure, shortened: as §1
[4] = system: Aorta; experiment: Inhibition of K(+)/Ca(2+)-induced Wistar rat thoracic aorta contraction at 100 ug/mL after 15 mins; type: functional
Procedure, shortened: (§2)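 Wistar rat thoracic aorta rings, about 5 mm, in Krebs solution at 37° gassed with 95% O2/5% CO2, under 1 g tension, equilibrated 90 min. Preincubated 15 min with compound or 0.1% DMSO (control), then stimulated with high K+ (80 mM) plus Ca2+ (1.9 mM) or norepinephrine 3 μM (phasic and tonic phases). Expressed as % of control contraction, mean ± SE, n = 3.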

[5] = system: Aorta; experiment: Inhibition of norepinephrine-induced Wistar rat thoracic aorta phasic contraction at 100 ug/mL after 15 mins; type: functional; procedure, shortened: as §2
[6] = system: Aorta; experiment: Inhibition of norepinephrine-induced Wistar rat thoracic aorta tonic contraction at 100 ug/mL after 15 mins; type: functional; procedure, shortened: as §2
[7] = system: Platelet; experiment: Inhibition of ADP-induced platelet aggregation in rabbit platelet-rich plasma at 50 ug/mL after 3 mins by turbidimetric method; type: functional, Oryctolagus cuniculus; parameters: scale not given: the % may be the effect or the level left
Procedure, shortened: as §1, with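 “Washed rabbit platelets from EDTA-anticoagulated platelet-rich plasma, 4.5 × 10^8/ml in Tyrode's solution with 0.35% BSA. Preincubated” for “Preincubated”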

[8] = system: Platelet; experiment: Inhibition of arachidonic acid-induced platelet aggregation in rabbit platelet-rich plasma at 50 ug/mL after 3 mins by turbidimetric method; type: functional, Oryctolagus cuniculus; parameters: scale not given: the % may be the effect or the level left
Procedure, shortened: (§3)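 Washed rabbit platelets from EDTA-anticoagulated platelet-rich plasma, 4.5 × 10^8/ml in Tyrode's solution with 0.35% BSA. Preincubated with compound or 0.5% DMSO (final) at 37° for 3 min, stirred at 1200 rpm. Arachidonic acid (100 µM) or collagen (10 µg/ml) then added. Turbidimetric read-out on a Lumi-aggregometer gives % aggregation as mean ± SEM.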

[9] = system: Platelet; experiment: Inhibition of collagen-induced platelet aggregation in rabbit platelet-rich plasma at 50 ug/mL after 3 mins by turbidimetric method; type: functional, Oryctolagus cuniculus; parameters: scale not given: the % may be the effect or the level left; procedure, shortened: as §3
[10] = system: Platelet; experiment: Inhibition of platelet activity factor-induced platelet aggregation in rabbit platelet-rich plasma at 50 ug/mL after 3 mins by turbidimetric method; type: functional, Oryctolagus cuniculus; parameters: scale not given: the % may be the effect or the level left
Procedure, shortened: as §1, with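 “Washed rabbit platelets from EDTA-anticoagulated platelet-rich plasma, 4.5 × 10^8/ml in Tyrode's solution with 0.35% BSA. Preincubated” for “Preincubated”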

[11] = system: Platelet; experiment: Inhibition of ADP-induced platelet aggregation in rabbit platelet-rich plasma at 100 ug/mL after 3 mins by turbidimetric method; type: functional, Oryctolagus cuniculus; parameters: scale not given: the % may be the effect or the level left
Procedure, shortened: as §1, with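 “Washed rabbit platelets from EDTA-anticoagulated platelet-rich plasma, 4.5 × 10^8/ml in Tyrode's solution with 0.35% BSA. Preincubated” for “Preincubated”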

[12] = system: Platelet; experiment: Inhibition of arachidonic acid-induced platelet aggregation in rabbit platelet-rich plasma at 25 ug/mL after 3 mins by turbidimetric method; type: functional, Oryctolagus cuniculus; parameters: scale not given: the % may be the effect or the level left
Procedure, shortened: as §1, with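 “Washed rabbit platelets from EDTA-anticoagulated platelet-rich plasma, 4.5 × 10^8/ml in Tyrode's solution with 0.35% BSA. Preincubated” for “Preincubated”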

[13] = system: Platelet; experiment: Inhibition of ADP-induced platelet aggregation in rabbit platelet-rich plasma at 25 ug/mL after 3 mins by turbidimetric method; type: functional, Oryctolagus cuniculus; parameters: scale not given: the % may be the effect or the level left
Procedure, shortened: as §1, with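 “Washed rabbit platelets from EDTA-anticoagulated platelet-rich plasma, 4.5 × 10^8/ml in Tyrode's solution with 0.35% BSA. Preincubated” for “Preincubated”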

[14] = system: Platelet; experiment: Inhibition of collagen-induced platelet aggregation in rabbit platelet-rich plasma at 25 ug/mL after 3 mins by turbidimetric method; type: functional, Oryctolagus cuniculus; parameters: scale not given: the % may be the effect or the level left
Procedure, shortened: as §1, with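 “Washed rabbit platelets from EDTA-anticoagulated platelet-rich plasma, 4.5 × 10^8/ml in Tyrode's solution with 0.35% BSA. Preincubated” for “Preincubated”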

[15] = system: Platelet; experiment: Inhibition of platelet activity factor-induced platelet aggregation in rabbit platelet-rich plasma at 25 ug/mL after 3 mins by turbidimetric method; type: functional, Oryctolagus cuniculus; parameters: scale not given: the % may be the effect or the level left
Procedure, shortened: as §1, with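 “Washed rabbit platelets from EDTA-anticoagulated platelet-rich plasma, 4.5 × 10^8/ml in Tyrode's solution with 0.35% BSA. Preincubated” for “Preincubated”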

[16] = system: Aorta; experiment: Inhibition of norepinephrine-induced Wistar rat thoracic aorta phasic contraction at 50 ug/mL after 15 mins; type: functional; parameters: scale not given: the % may be the effect or the level left
Procedure, shortened: (§4)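 Thoracic aorta rings (~5 mm) from Wistar rats of either sex (250–300 g) held in Krebs solution at 37° under 95% O2/5% CO2. Equilibrated 90 min at 1 g tension, then preincubated 15 min with compound or 0.1% DMSO. Contraction by norepinephrine (3 µM), phasic and tonic components, expressed as % of control contraction, mean ± SE, n = 3.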

[17] = system: Aorta; experiment: Inhibition of norepinephrine-induced Wistar rat thoracic aorta phasic contraction at 20 ug/mL after 15 mins; type: functional; parameters: scale not given: the % may be the effect or the level left; procedure, shortened: as §4
[18] = system: Aorta; experiment: Inhibition of norepinephrine-induced Wistar rat thoracic aorta phasic contraction at 10 ug/mL after 15 mins; type: functional; parameters: scale not given: the % may be the effect or the level left; procedure, shortened: as §4
[19] = system: Aorta; experiment: Inhibition of norepinephrine-induced Wistar rat thoracic aorta tonic contraction at 50 ug/mL after 15 mins; type: functional; parameters: scale not given: the % may be the effect or the level left; procedure, shortened: as §4
[20] = system: Aorta; experiment: Inhibition of norepinephrine-induced Wistar rat thoracic aorta tonic contraction at 20 ug/mL after 15 mins; type: functional; parameters: scale not given: the % may be the effect or the level left; procedure, shortened: as §4
[21] = system: Aorta; experiment: Inhibition of norepinephrine-induced Wistar rat thoracic aorta tonic contraction at 10 ug/mL after 15 mins; type: functional; parameters: scale not given: the % may be the effect or the level left; procedure, shortened: as §4
[22] = system: Platelet; experiment: Inhibition of collagen-induced platelet aggregation in rabbit platelet-rich plasma after 3 mins by turbidimetric method; type: functional; settings: Oryctolagus cuniculus

| SMILES | Activity [1] [%] | Activity [2] [%] | Activity [3] [%] | Activity [11] [%] | also measured |
| --- | --- | --- | --- | --- | --- |
| CC(=O)Oc1cc(OC(C)=O)c2c(=O)c(OC(C)=O)c(-c3ccc(OC(C)=O)c(OC(C)=O)c3)oc2c1 | 2.4 | 17.4 | 89.2 | – | – |
| O=c1c(O[C@@H]2O[C@H](CO[C@@H]3OC[C@H](O)[C@H](O)[C@H]3O)[C@H](O)[C@H](O)[C@H]2O)c(-c2ccc(O)c(O)c2)oc2cc(O)cc(O)c12 | – | – | – | – | Contraction as % of control [4]: 100%; Contraction as % of control [5]: 100%; Contraction (% of control) [6]: 108.4% |
| CC(=O)Oc1cc(OC(C)=O)c2c(=O)c(O[C@@H]3O[C@H](CO[C@@H]4OC[C@H](OC(C)=O)[C@H](OC(C)=O)[C@H]4OC(C)=O)[C@H](OC(C)=O)[C@H](OC(C)=O)[C@H]3OC(C)=O)c(-c3ccc(OC(C)=O)c(OC(C)=O)c3)oc2c1 | 78.3 | 38.5 | 87.7 | – | – |
| COc1cc(OC(C)=O)c2c(=O)c(O[C@@H]3O[C@H](CO[C@@H]4O[C@@H](C)[C@H](O[C@@H]5O[C@@H](C)[C@H](OC(C)=O)[C@@H](OC(C)=O)[C@H]5OC(C)=O)[C@@H](OC(C)=O)[C@H]4OC(C)=O)[C@H](OC(C)=O)[C@H](OC(C)=O)[C@H]3OC(C)=O)c(-c3ccc(OC(C)=O)c(OC)c3)oc2c1 | 88.8 | 87.8 | 90.8 | – | – |
| Cc1cc(O)c2c(c1)C(=O)c1cccc(O)c1C2=O [CHRYSOPHANOL] | – | – | – | – | Activity [7]: 82.6%; Activity [8]: 90.6%; Activity [9]: 85.4%; Activity [10]: 88.3% |
| CC(=O)Oc1cc(OC(C)=O)c2c(c1)C(=O)c1cc(C)cc(OC(C)=O)c1C2=O [EMODIN TRIACETATE] | 82.5 | 89.6 | 84.5 | 72.2 | – |
| Cc1cc(O)c2c(c1)C(=O)c1cc(O)cc(O)c1C2=O [EMODIN] | 33.6 | 75.7 | 76.4 | 65.1 | Activity [8]: 64.5%; Activity [9]: 83.3%; Activity [12]: 90.2% |
| O=c1c(O[C@@H]2O[C@H](CO)[C@H](O)[C@H](O)[C@H]2O)c(-c2ccc(O)c(O)c2)oc2cc(O)cc(O)c12 [HYPEROSIDE] | 92.2 | 87.3 | 93.8 | 71.4 | Contraction as % of control [4]: 120.9%; Contraction as % of control [5]: 100%; Contraction (% of control) [6]: 98.8% |
| COc1ccc2c(c1)c(CC(=O)O)c(C)n2C(=O)c1ccc(Cl)cc1 [INDOMETHACIN] | 0 | 72.3 | 89.4 | 69.5 | – |
| COc1cc(OC(C)=O)c2c(c1)C(=O)c1cc(C)cc(OC(C)=O)c1C2=O [PHYSCION DIACETATE] | – | – | – | – | Activity [13]: 76.5%; Activity [12]: 90.3%; Activity [14]: 89.4%; Activity [15]: 93.9% |
| COc1cc(O)c2c(c1)C(=O)c1cc(C)cc(O)c1C2=O [PHYSCION] | – | – | – | – | Activity [13]: 78.9%; Activity [12]: 89.6%; Activity [14]: 86.8%; Activity [15]: 80.7% |
| O=c1c(O)c(-c2ccc(O)c(O)c2)oc2cc(O)cc(O)c12 [QUERCETIN] | – | – | – | – | Contraction as % of control [4]: 13.9%; Contraction as % of control [5]: 27%; Activity [16]: 15%; Activity [17]: 44.9%; Activity [18]: 105%; Contraction (% of control) [6]: 0%; Activity [19]: 0%; Activity [20]: 29.1%; Activity [21]: 101.9% |
| COc1cc(OC(C)=O)c2c(=O)c(OC(C)=O)c(-c3ccc(OC(C)=O)c(OC)c3)oc2c1 [RHAMNAZIN TRIACETATE] | 10 | 14.3 | 84.5 | – | Activity [22]: Dose-dependent effect |
| COc1cc(OC(C)=O)c2c(=O)c(OC(C)=O)c(-c3ccc(OC(C)=O)c(OC(C)=O)c3)oc2c1 [RHAMNETIN TETRAACETATE] | 2.6 | 0 | 0 | – | Activity [22]: Dose-dependent effect |
| CC(=O)Oc1cc(OC(C)=O)c2c(=O)c(OC(C)=O)c(-c3ccc(O[C@@H]4O[C@H](CO[C@@H]5O[C@@H](C)[C@H](OC(C)=O)[C@@H](OC(C)=O)[C@H]5O[C@@H]5O[C@@H](C)[C@H](OC(C)=O)[C@@H](OC(C)=O)[C@H]5OC(C)=O)[C@H](OC(C)=O)[C@H](OC(C)=O)[C@H]4OC(C)=O)cc3)oc2c1 [RHAMNUSTRIOSIDE UNDECAAACETATE] | 88.5 | 86.5 | 89.9 | – | – |
| CC(=O)Oc1cc(OC(C)=O)c2c(=O)c(O[C@@H]3O[C@H](CO[C@@H]4O[C@@H](C)[C@H](OC(C)=O)[C@@H](OC(C)=O)[C@H]4OC(C)=O)[C@@H](OC(C)=O)[C@H](OC(C)=O)[C@H]3OC(C)=O)c(-c3ccc(OC(C)=O)c(OC(C)=O)c3)oc2c1 [RUTIN DECAACETATE] | 25.9 | 27.3 | 88.7 | 72.4 | – |
| C[C@@H]1O[C@@H](OC[C@H]2O[C@@H](Oc3c(-c4ccc(O)c(O)c4)oc4cc(O)cc(O)c4c3=O)[C@H](O)[C@@H](O)[C@@H]2O)[C@H](O)[C@H](O)[C@H]1O [RUTIN] | 93.5 | 87 | 91.1 | 75 | Contraction as % of control [4]: 112.9%; Contraction as % of control [5]: 103.8%; Contraction (% of control) [6]: 120.6% |
